Positions of bridges follow the written chain, without caps; N, C: chain ends. Non-standard residues stand in square brackets, D forms with d. Residues, ends and D or L forms follow the SMILES beside them. Chains are numbered I, II in the order given. Dab = NCC[C@H](N)C(=O)O; Dap = NC[C@H](N)C(=O)O
Legend:
[1] = molecular target: T1, Neuropeptide Y receptor type 4 (Homo sapiens, UniProt P50391); assay: Agonist activity at Y4R in human HEK293T cells assessed as increase in beta-arrestin recruitment incubated for 60 mins by Hoechst 33342 dye based fluorescence analysis
T1 sequence (P50391 whole entry): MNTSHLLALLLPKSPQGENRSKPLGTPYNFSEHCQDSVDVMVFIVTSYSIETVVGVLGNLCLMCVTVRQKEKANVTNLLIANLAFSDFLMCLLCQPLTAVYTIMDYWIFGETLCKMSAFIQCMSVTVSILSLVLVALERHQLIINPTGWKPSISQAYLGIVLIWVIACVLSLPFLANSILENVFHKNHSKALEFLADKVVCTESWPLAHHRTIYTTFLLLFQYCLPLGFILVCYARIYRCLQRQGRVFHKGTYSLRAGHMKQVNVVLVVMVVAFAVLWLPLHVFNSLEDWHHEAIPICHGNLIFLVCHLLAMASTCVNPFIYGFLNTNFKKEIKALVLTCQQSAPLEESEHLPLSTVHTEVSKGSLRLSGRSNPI

[2] = molecular target: T1, Neuropeptide Y receptor type 4; assay: Agonist activity at Y4R in human HEK293T cells assessed as increase in beta-arrestin recruitment incubated for 60 mins by Hoechst 33342 dye based fluorescence analysis relative to pancreatic polypeptide
[3] = molecular target: T2, Neuropeptide Y receptor type 1 (Homo sapiens, UniProt P25929); assay: Displacement of (sCy5)-[Lys2 Arg4]-BVD15 from GFP-tagged Y1R in human HEK293T cells assessed as inhibitory constant incubated for 5 mins followed by (sCy5)-[Lys2 Arg4]-BVD15 addition and measured after 30 mins by fluorescence based assay; format: cell-based
T2 sequence (P25929 whole entry): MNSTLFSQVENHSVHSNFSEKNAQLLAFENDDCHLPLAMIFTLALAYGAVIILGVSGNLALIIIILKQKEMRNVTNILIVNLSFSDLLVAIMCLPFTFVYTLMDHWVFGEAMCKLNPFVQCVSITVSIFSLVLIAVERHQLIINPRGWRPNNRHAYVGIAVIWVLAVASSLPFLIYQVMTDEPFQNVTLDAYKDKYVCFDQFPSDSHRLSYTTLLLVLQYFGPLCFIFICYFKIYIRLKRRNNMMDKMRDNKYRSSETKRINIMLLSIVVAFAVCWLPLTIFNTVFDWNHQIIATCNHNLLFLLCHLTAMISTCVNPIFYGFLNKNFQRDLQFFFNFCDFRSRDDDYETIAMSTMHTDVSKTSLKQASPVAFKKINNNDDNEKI

[4] = molecular target: T1, Neuropeptide Y receptor type 4; assay: Displacement of (sCy5)-[Lys2 Arg4]-BVD15 from GFP-tagged Y4R in human HEK293T cells assessed as inhibitory constant incubated for 5 mins followed by (sCy5)-[Lys2 Arg4]-BVD15 addition and measured after 30 mins by fluorescence based assay; format: cell-based
Procedure, shortened: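 Competitors (10^-10–10^-6 M) added in HBSS/0.1% BSA with H33342 for 5 min, then 100 nM final (sCy5)-[Lys²Arg⁴]-BVD15 for 30 min at 37 °C. Washed and imaged confocally; granule counts per cell. Non-specific binding with 100 nM PP.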

Homo sapiens = species: Homo sapiens; assay: Selectivity index, ratio of Ki of GFP-tagged Y4R in human HEK293T cells to Ki GFP-tagged Y1R in human HEK293T cells; format: cell-based
Procedure, shortened: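 Ratio of mean Ki values, Y4/Y1, from whole-cell competition binding in tetracycline-induced 293TR Y1-GFP or Y4-GFP cells. Tracer was 100 nM (sCy5)-[Lys²Arg⁴]-BVD15, added after 5 min competitor preincubation, then 30 min at 37 °C, with imaging read-out.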

In the case of `CC[C@H](C)[C@H](N)C(=O)N[C@H]1CCC(=O)NCCCC[C@@H](C(=O)N[C@@H](Cc2ccc(O)cc2)C(=O)N[C@@H](CCCNC(=N)N)C(=O)N[C@@H](CC(C)C)C(=O)N[C@@H](CCCNC(=N)N)C(=O)N[C@@H](Cc2ccc(O)cc2)C(N)=O)NC(=O)[C@@H]2CCCN2C(=O)[C@@H](NC(=O)[C@@H](N)[C@@H](C)CC)CCC(=O)NCCCC[C@@H](C(=O)N[C@@H](Cc2ccc(O)cc2)C(=O)N[C@@H](CCCNC(=N)N)C(=O)N[C@@H](CC(C)C)C(=O)N[C@@H](CCCNC(=N)N)C(=O)N[C@@H](Cc2ccc(O)cc2)C(N)=O)NC(=O)[C@@H]2CCCN2C1=O` (I: H-IEPKYRLRY-NH2 / II: H-IEPKYRLRY-NH2; amide I:2-II:4, I:4-II:2), the EC50 [1] is reported as 0.0234 µM, the Rmax [2] is reported as 56.4% and the Ki [3] is reported as 0.0251 µM. It also gave a Ki [4] of 0.158 µM and a Ratio Ki (Homo sapiens) of 6.3.

`CC[C@H](C)[C@H](N)C(=O)N[C@H]1CCC(=O)NCC[C@@H](C(=O)N[C@@H](Cc2ccc(O)cc2)C(=O)N[C@@H](CCCNC(=N)N)C(=O)N[C@@H](CC(C)C)C(=O)N[C@@H](CCCNC(=N)N)C(=O)N[C@@H](Cc2ccc(O)cc2)C(N)=O)NC(=O)[C@@H]2CCCN2C(=O)[C@@H](NC(=O)[C@@H](N)[C@@H](C)CC)CCC(=O)NCC[C@@H](C(=O)N[C@@H](Cc2ccc(O)cc2)C(=O)N[C@@H](CCCNC(=N)N)C(=O)N[C@@H](CC(C)C)C(=O)N[C@@H](CCCNC(=N)N)C(=O)N[C@@H](Cc2ccc(O)cc2)C(N)=O)NC(=O)[C@@H]2CCCN2C1=O` (I: H-IEP[Dab]YRLRY-NH2 / II: H-IEP[Dab]YRLRY-NH2; amide I:2-II:4, I:4-II:2) gave an EC50 [1] of 0.0302 µM, an Rmax [2] of 43.8% and a Ki [3] of 0.00813 µM. It also gave a Ki [4] of 0.155 µM and a Ratio Ki (Homo sapiens) of 19.

`CC[C@H](C)[C@H](N)C(=O)N[C@H]1CCC(=O)NC[C@@H](C(=O)N[C@@H](Cc2ccc(O)cc2)C(=O)N[C@@H](CCCNC(=N)N)C(=O)N[C@@H](CC(C)C)C(=O)N[C@@H](CCCNC(=N)N)C(=O)N[C@@H](Cc2ccc(O)cc2)C(N)=O)NC(=O)[C@@H]2CCCN2C(=O)[C@@H](NC(=O)[C@@H](N)[C@@H](C)CC)CCC(=O)NC[C@@H](C(=O)N[C@@H](C)C(=O)N[C@@H](CCCNC(=N)N)C(=O)N[C@@H](CC(C)C)C(=O)N[C@@H](CCCNC(=N)N)C(=O)N[C@@H](Cc2ccc(O)cc2)C(N)=O)NC(=O)[C@@H]2CCCN2C1=O` (I: H-IEP[Dap]ARLRY-NH2 / II: H-IEP[Dap]YRLRY-NH2; amide I:2-II:4, I:4-II:2) was tested, and the EC50 [1] was 0.0372 µM, the Rmax [2] was 52.3% and the Ki [3] was 0.00234 µM. It also gave a Ki [4] of 0.631 µM and a Ratio Ki (Homo sapiens) of 269.

Molecule `CC[C@H](C)[C@H](N)C(=O)N[C@H]1CCC(=O)NC[C@@H](C(=O)N[C@@H](Cc2ccc(O)cc2)C(=O)N[C@@H](CCCNC(=N)N)C(=O)N[C@@H](CC(C)C)C(=O)N[C@@H](C)C(=O)N[C@@H](Cc2ccc(O)cc2)C(N)=O)NC(=O)[C@@H]2CCCN2C(=O)[C@@H](NC(=O)[C@@H](N)[C@@H](C)CC)CCC(=O)NC[C@@H](C(=O)N[C@@H](Cc2ccc(O)cc2)C(=O)N[C@@H](C)C(=O)N[C@@H](CC(C)C)C(=O)N[C@@H](CCCNC(=N)N)C(=O)N[C@@H](Cc2ccc(O)cc2)C(N)=O)NC(=O)[C@@H]2CCCN2C1=O` (I: H-IEP[Dap]YALRY-NH2 / II: H-IEP[Dap]YRLAY-NH2; amide I:2-II:4, I:4-II:2) has an Rmax [2] of -9.5%, a Ki [3] of 0.0316 µM and a Ki [4] of 0.912 µM. The Ratio Ki (Homo sapiens) was 32.

Molecule `CC[C@H](C)[C@H](N)C(=O)N[C@H]1CCC(=O)NC[C@@H](C(=O)N[C@@H](Cc2ccc(O)cc2)C(=O)N[C@@H](CCCNC(=N)N)C(=O)N[C@@H](CC(C)C)C(=O)N[C@@H](CCCNC(=N)N)C(=O)N[C@@H](Cc2ccc(O)cc2)C(N)=O)NC(=O)[C@@H]2CCCN2C(=O)[C@@H](NC(=O)[C@@H](N)[C@@H](C)CC)CCC(=O)NC[C@@H](C(=O)N[C@@H](Cc2ccc(O)cc2)C(=O)N[C@@H](CCCNC(=N)N)C(=O)N[C@@H](C)C(=O)N[C@@H](CCCNC(=N)N)C(=O)N[C@@H](Cc2ccc(O)cc2)C(N)=O)NC(=O)[C@@H]2CCCN2C1=O` (I: H-IEP[Dap]YRARY-NH2 / II: H-IEP[Dap]YRLRY-NH2; amide I:2-II:4, I:4-II:2) has an EC50 [1] of 0.0129 µM, an Rmax [2] of 48.2% and a Ki [3] of 0.000275 µM. The Ki [4] was 0.129 µM and the Ratio Ki (Homo sapiens) was 427.

— ChEMBL document CHEMBL4402612, “Heterodimeric Analogues of the Potent Y1R Antagonist 1229U91, Lacking One of the Pharmacophoric C-Terminal Structures, Retain Potent Y1R Affinity and Show Improved Selectivity over Y4R” (J Med Chem, 2020)
